Key:
[1] = AUC (0 to 24 hrs) in HIV1 infected human at 5 mg after 24 hrs presence of 400 mg of Lopinavir and 100 mg of itonavir; assay type: ADME, organism-based; set-up: time < 24 hr, dose 5 mg; settings: plasma
How it was run: (§1)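 HIV-infected adults (3.6–5.6 log10 RNA copies/ml) given enteric-coated tablets fasting; lopinavir-ritonavir given with food 2 h later. Plasma drawn on days 1 and 21 predose and at 0.5–24 h postdose. LC-MS/MS assay, range 0.500–100 ng/ml. Noncompartmental analysis gave Cmax, Tmax, C24 (24-h concentration) and linear-trapezoidal AUC0-24. Reported as arithmetic mean (%CV), median (range).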

[2] = Cmax in HIV1 infected human at 5 mg after 24 hrs presence of 400 mg of Lopinavir and 100 mg of itonavir; assay type: ADME, organism-based; set-up: dose 5 mg; settings: in vivo; how it was run: as §1
[3] = Tmax in HIV1 infected human at 5 mg after 24 hrs presence of 400 mg of Lopinavir and 100 mg of itonavir; assay type: ADME, organism-based; settings: in vivo; how it was run: as §1
[4] = Drug level in HIV1 infected human plasma at 5 mg after 24 hrs presence of 400 mg of Lopinavir and 100 mg of itonavir; assay type: ADME; settings: read-out: Drug uptake; how it was run: as §1
[5] = AUC (0 to 24 hrs) in HIV1 infected human at 10 mg after 24 hrs presence of 400 mg of Lopinavir and 100 mg of itonavir; assay type: ADME, organism-based; set-up: time < 24 hr, dose 10 mg; settings: plasma; how it was run: as §1
[6] = Cmax in HIV1 infected human at 10 mg after 24 hrs presence of 400 mg of Lopinavir and 100 mg of itonavir; assay type: ADME, organism-based; set-up: dose 10 mg; settings: in vivo; how it was run: as §1
[7] = Tmax in HIV1 infected human at 10 mg after 24 hrs presence of 400 mg of Lopinavir and 100 mg of itonavir; assay type: ADME, organism-based; settings: in vivo; how it was run: as §1
[8] = Drug level in HIV1 infected human plasma at 10 mg after 24 hrs presence of 400 mg of Lopinavir and 100 mg of itonavir; assay type: ADME, organism-based; settings: read-out: Drug uptake; how it was run: as §1
[9] = AUC (0 to 24 hrs) in HIV1 infected human at 20 mg after 24 hrs in presence of 400 mg of Lopinavir and 100 mg of itonavir administered once every 12 hrs; assay type: ADME, organism-based; set-up: time < 24 hr, dose 20 mg; settings: plasma; how it was run: as §1
[10] = Cmax in HIV1 infected human at 20 mg after 24 hrs in presence of 400 mg of Lopinavir and 100 mg of itonavir administered once every 12 hrs; assay type: ADME, organism-based; set-up: dose 20 mg; settings: in vivo; how it was run: as §1
[11] = Tmax in HIV1 infected human at 20 mg after 24 hrs in presence of 400 mg of Lopinavir and 100 mg of itonavir administered once every 12 hrs; assay type: ADME, organism-based; settings: in vivo; how it was run: as §1
[12] = Drug level in HIV1 infected human plasma at 20 mg after 24 hrs in presence of 400 mg of Lopinavir and 100 mg of itonavir administered once every 12 hrs; assay type: ADME; settings: read-out: Drug uptake; how it was run: as §1
[13] = AUC (0 to 24 hrs) in HIV1 infected human at 5 mg qd for 21 days in presence of 400 mg of Lopinavir and 100 mg of itonavir administered once every 12 hrs; assay type: ADME, organism-based; set-up: time < 24 hr, dose 5 mg; settings: plasma; how it was run: as §1
[14] = Cmax in HIV1 infected human at 5 mg qd for 21 days in presence of 400 mg of Lopinavir and 100 mg of itonavir administered once every 12 hrs; assay type: ADME, organism-based; set-up: dose 5 mg; settings: in vivo; how it was run: as §1
[15] = Tmax in HIV1 infected human at 5 mg qd for 21 days in presence of 400 mg of Lopinavir and 100 mg of itonavir administered once every 12 hrs; assay type: ADME, organism-based; settings: in vivo; how it was run: as §1
[16] = Drug level in HIV1 infected human plasma at 5 mg qd for 21 days in presence of 400 mg of Lopinavir and 100 mg of itonavir administered once every 12 hrs; assay type: ADME, organism-based; settings: read-out: Drug uptake; how it was run: as §1
[17] = Half life in HIV1 infected human at 5 mg qd for 21 days in presence of 400 mg of Lopinavir and 100 mg of itonavir administered once every 12 hrs; assay type: ADME, organism-based; settings: in vivo
How it was run: (§2)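 Elimination rate constant and t1/2 obtained by noncompartmental analysis after the day-21 dose, using 336 h of terminal-phase sampling. Plasma collected through day 35 (days 25, 28, 35 after stopping). Concentrations measured by LC-MS/MS, range 0.500–100 ng/ml. Eight subjects per cohort; reported as mean (%CV), median (range).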

[18] = AUC (0 to 24 hrs) in HIV1 infected human at 10 mg qd for 21 days in presence of 400 mg of Lopinavir and 100 mg of itonavir administered once every 12 hrs; assay type: ADME, organism-based; set-up: dose 10 mg, time < 24 hr; settings: plasma; how it was run: as §1
[19] = Cmax in HIV1 infected human at 10 mg qd for 21 days in presence of 400 mg of Lopinavir and 100 mg of itonavir administered once every 12 hrs; assay type: ADME, organism-based; set-up: dose 10 mg; settings: in vivo; how it was run: as §1
[20] = Tmax in HIV1 infected human at 10 mg qd for 21 days in presence of 400 mg of Lopinavir and 100 mg of itonavir administered once every 12 hrs; assay type: ADME, organism-based; settings: in vivo; how it was run: as §1
[21] = Drug level in HIV1 infected human plasma at 10 mg qd for 21 days in presence of 400 mg of Lopinavir and 100 mg of itonavir administered once every 12 hrs; assay type: ADME, organism-based; settings: read-out: Drug uptake; how it was run: as §1
[22] = Half life in HIV1 infected human at 10 mg qd for 21 days in presence of 400 mg of Lopinavir and 100 mg of itonavir administered once every 12 hrs; assay type: ADME, organism-based; settings: in vivo; how it was run: as §2
[23] = AUC (0 to 24 hrs) in HIV1 infected human at 20 mg administered once every 48 hrs for 21 days in presence of 400 mg of Lopinavir and 100 mg of itonavir administered once every 12 hrs; assay type: ADME, organism-based; set-up: dose 20 mg, time < 24 hr; settings: plasma; how it was run: as §1
[24] = Cmax in HIV1 infected human at 20 mg administered once every 48 hrs for 21 days in presence of 400 mg of Lopinavir and 100 mg of itonavir administered once every 12 hrs; assay type: ADME, organism-based; set-up: dose 20 mg; settings: in vivo; how it was run: as §1
[25] = Tmax in HIV1 infected human at 20 mg administered once every 48 hrs for 21 days in presence of 400 mg of Lopinavir and 100 mg of itonavir administered once every 12 hrs; assay type: ADME, organism-based; settings: in vivo; how it was run: as §1
[26] = Drug level in HIV1 infected human plasma at 20 mg administered once every 48 hrs for 21 days in presence of 400 mg of Lopinavir and 100 mg of itonavir administered once every 12 hrs; assay type: ADME, organism-based; settings: read-out: Drug uptake; how it was run: as §1
[27] = Half life in HIV1 infected human at 20 mg administered once every 48 hrs for 21 days in presence of 400 mg of Lopinavir and 100 mg of itonavir administered once every 12 hrs; assay type: ADME, organism-based; settings: in vivo; how it was run: as §2
Homo sapiens [28] = test: Peripheral volume of distribution with respect to the bioavailability in HIV1 infected human at 20 mg administered once every 48 hrs for 21 days in presence of 400 mg of Lopinavir and 100 mg of itonavir administered once every 12 hrs; assay type: ADME, organism-based; settings: in vivo
How it was run: (§3)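 Population compartmental fit to all plasma concentrations over 804 h. Two-compartment model with two first-order absorption rates, lag times per dose and first-order elimination. Relative bioavailability allowed to differ for day 1, the only dose given before lopinavir-ritonavir. Weighting 1/S², with S² = (a + b×Y)². Parameters expressed relative to F (CL/F, V/F).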

[29] = Volume of distribution at steady state with respect to the bioavailability in HIV1 infected human at 20 mg administered once every 48 hrs for 21 days in presence of 400 mg of Lopinavir and 100 mg of itonavir administered once every 12 hrs; assay type: ADME, organism-based; settings: in vivo, read-out: Vss/F; how it was run: as §3
[30] = Terminal half life in HIV1 infected human at 20 mg administered once every 48 hrs for 21 days in presence of 400 mg of Lopinavir and 100 mg of itonavir administered once every 12 hrs; assay type: ADME, organism-based; settings: in vivo, read-out: beta t1/2 (converted); how it was run: as §3
Homo sapiens [31] = species on record: Homo sapiens; test: Time prior to start absorption at first absorption site in HIV1 infected human at 20 mg after 24 hrs; assay type: ADME, organism-based; settings: in vivo; how it was run: as §3
Homo sapiens [32] = species on record: Homo sapiens; test: Time prior to start absorption at second absorption site in HIV1 infected human at 20 mg after 24 hrs; assay type: ADME, organism-based; settings: in vivo; how it was run: as §3
Homo sapiens [33] = test: Time prior to start absorption at first absorption site in HIV1 infected human at 20 mg administered once every 48 hrs for 21 days in presence of 400 mg of Lopinavir and 100 mg of itonavir administered once every 12 hrs; assay type: ADME, organism-based; settings: in vivo; how it was run: as §3
Homo sapiens [34] = test: Time prior to start absorption at second absorption site in HIV1 infected human at 20 mg administered once every 48 hrs for 21 days in presence of 400 mg of Lopinavir and 100 mg of itonavir administered once every 12 hrs; assay type: ADME, organism-based; settings: in vivo; how it was run: as §3
Homo sapiens [35] = test: Absorption rate constant at first absorption site in HIV1 infected human at 20 mg administered once every 48 hrs for 21 days in presence of 400 mg of Lopinavir and 100 mg of itonavir administered once every 12 hrs; assay type: ADME, organism-based; settings: in vivo; how it was run: as §3
Homo sapiens [36] = test: Absorption rate constant at second absorption site in HIV1 infected human at 20 mg administered once every 48 hrs for 21 days in presence of 400 mg of Lopinavir and 100 mg of itonavir administered once every 12 hr; assay type: ADME, organism-based; settings: in vivo; how it was run: as §3
[37] = Oral bioavailability in HIV1 infected human at 20 mg after 24 hrs; assay type: ADME, organism-based; settings: in vivo; how it was run: as §3
[38] = Apparent oral clearance in HIV1 infected human at 20 mg administered once every 48 hrs for 21 days in presence of 400 mg of Lopinavir and 100 mg of itonavir administered once every 12 hrs; assay type: ADME, organism-based; settings: in vivo; how it was run: as §3
Homo sapiens [39] = test: Central volume of distribution with respect to the bioavailability in HIV1 infected human at 20 mg administered once every 48 hrs for 21 days in presence of 400 mg of Lopinavir and 100 mg of itonavir administered once every 12 hrs; assay type: ADME, organism-based; settings: in vivo; how it was run: as §3
Homo sapiens [40] = test: Distributional clearance with respect to the bioavailability in HIV1 infected human at 20 mg administered once every 48 hrs for 21 days in presence of 400 mg of Lopinavir and 100 mg of itonavir administered once every 12 hrs; assay type: ADME, organism-based; settings: in vivo; how it was run: as §3

- AUC(0-t) at 24 h [1]: 59.9 ng·h/mL
- Cmax [2]: 7.25 ng/mL
- Tmax [3]: 6.63 h
- concentration at 24 h [4]: 0.832 ng/mL
- AUC(0-t) at 24 h [5]: 155 ng·h/mL
- Cmax [6]: 25.3 ng/mL
- Tmax [7]: 3.31 h
- concentration at 24 h [8]: 1.87 ng/mL
- AUC at 24 h [9]: 262 ng·h/mL
- Cmax [10]: 39.1 ng/mL
- Tmax [11]: 3.75 h
- concentration at 24 h [12]: 3.41 ng/mL
- AUC at 24 h [13]: 214 ng·h/mL
- Cmax [14]: 23.1 ng/mL
- Tmax [15]: 7 h
- concentration at 21 days [16]: 4.38 ng/mL
- half-life [17]: 92.5 h
- AUC at 24 h [18]: 435 ng·h/mL
- Cmax [19]: 49.9 ng/mL
- Tmax [20]: 3.75 h
- concentration at 21 days [21]: 9.7 ng/mL
- half-life [22]: 112 h
- AUC at 24 h [23]: 749 ng·h/mL
- Cmax [24]: 108 ng/mL
- Tmax [25]: 4 h
- concentration at 21 days [26]: 12 ng/mL
- half-life [27]: 105 h
- Vp/F (Homo sapiens [28]): 1618 L
- Vd/F [29]: 1620 L
- half-life [30]: 120 h
- Time (Homo sapiens [31]): 0.363 h
- Time (Homo sapiens [32]): 0.445 h
- Time (Homo sapiens [33]): 0.341 h
- Time (Homo sapiens [34]): 1.02 h
- ka (Homo sapiens [35]): 0.065 h⁻¹
- ka (Homo sapiens [36]): 0.42 h⁻¹
- bioavailability [37]: 55.4%
- CL/F [38]: 423 mL/min
- Vc/F (Homo sapiens [39]): 6.43 L
- CLd/F (Homo sapiens [40]): 15.4 L/h
SMILES: Nc1nc(=O)n([C@@H]2C=C[C@H](CO)O2)cc1F [ELVUCITABINE]

From ChEMBL document CHEMBL1629600, “Multiple-dose pharmacokinetic behavior of elvucitabine, a nucleoside reverse transcriptase inhibitor, administered over 21 days with lopinavir-ritonavir in human immunodeficiency virus type 1-infected subjects” (Antimicrob Agents Chemother, 2009)
